Published values pooled from the literature.
Observed: cell growth or viability

| Compound | cell line | technique | tested at | time | endpoint | value |
| --- | --- | --- | --- | --- | --- | --- |
| Cn1cc(C(c2ccc(C(=O)O)cc2)c2cn(C)c3ccccc23)c2ccccc21 | DU-145 | MTT | 100 µM | 48 h | inhibition | ~20% |
| CC(=O)O[C@@]12CO[C@@H]1C[C@H](O)[C@@]1(C)C(=O)[C@H](O)C3=C(C)[C@@H](OC(=O)[C@H](O)[C@@H](NC(=O)OC(C)(C)C)c4ccccc4)C[C@@](O)([C@@H](OC(=O)c4ccccc4)[C@H]21)C3(C)C | LNCaP | trypan blue | 3 nM | 72 h | inhibition | > 65% |
| COc1cc(Nc2nccc(-c3cnn4nc(OC)ccc34)n2)cc(C(F)(F)F)c1 | MOLT-4 | ATP luminescence | – | – | IC50 | 270 nM |
| O=C(O)/C=C/c1cccc(C(c2c[nH]c3ccccc23)c2c[nH]c3ccccc23)c1 | DU-145 | MTT | 100 µM | 48 h | inhibition | 28% |
| CCc1cccc(CN2CCc3cc(O)c(OC)cc3C2)c1 | DU-145 | WST-1 | – | 96 h | GI50 | > 100 µM |
| COc1ccc(-c2ccc(-c3ccc(C(=N)N)nc3)s2)cc1 | SF-295 | SRB | – | – | GI50 | 1.71 µM |
| COc1cc2c(cc1OS(N)(=O)=O)CCN(Cc1cccc(C)c1)C2 | DU-145 | WST-1 | – | 96 h | GI50 | 41.7 µM |
| COc1ccc(-c2ccc(-c3ccc(C(=N)N)nc3)s2)cc1Cl | BT-549 | SRB | – | – | GI50 | 1.72 µM |
| CC(C)C[C@H](NC(=O)[C@H](Cc1ccccc1)NC(=O)c1cnccn1)B(O)O | MOLT-4 | ATP luminescence | – | – | IC50 | 3.7 nM |
| COc1cc2c(cc1O)CCN(Cc1cccc([N+](=O)[O-])c1)C2 | DU-145 | WST-1 | – | 96 h | GI50 | > 100 µM |
| O=C1Nc2ccccc2C1=NNc1nnc2n1N=C(c1ccccc1)CS2 | DU-145 | SRB | 10 µM | – | inhibition | 16% |
| COc1ccc(CN2CCc3cc(OS(N)(=O)=O)c(OC)cc3C2)cc1 | DU-145 | WST-1 | – | 96 h | GI50 | 57.2 µM |
| Cc1cccc2c(C(c3ccc(/C=C/C(=O)O)s3)c3c[nH]c4c(C)cccc34)c[nH]c12 | DU-145 | MTT | 100 µM | 48 h | inhibition | 78% |
| COc1cc2c(cc1OS(N)(=O)=O)CCN(S(=O)(=O)c1ccccc1OC)C2 | DU-145 | WST-1 | – | 96 h | GI50 | > 100 µM |
| O=C(O)c1ccc(C(c2c[nH]c3ccccc23)c2c[nH]c3ccccc23)cc1 | LNCaP | MTT | 100 µM | 48 h | inhibition | 100% |
| COc1cccc(Oc2ccccc2NC(=O)CNC(=O)c2cccc3ccccc23)c1 | SF-295 | SRB | – | 48 h | GI50 | 0.112 µM |
